Results reported in article PMC11105966 (Journal of medicinal chemistry, 2024).
≈ marks a conversion by molar mass, not a printed value. Where “and” joins values, the source holds several entries; their conditions need not be identical. Equal entries are not always repeated. Where two headings read alike, the source gives them in different places.

Key:
MCF7 cells = assay: MTT cytotoxicity assay, MCF7 cells; format: cell-based, human
Outline: (§1)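 Cells seeded at 4000–7000 per well in 10% FBS medium. Lines were grown at 37°C, 5% CO2: MCF-7, LM3–3, BT-20 and BT-474 in DMEM/10% FBS; MDA-MB-468 in RPMI 1640/5% FBS; SUM159PT in Ham's F-12/5% FBS with insulin and hydrocortisone. At 70–80% confluence, test compound was added at 0.2–1000 nM for 72 h, then MTT. Viability relative to untreated cells; IC50 from Hill-slope fit.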

[1] = molecular target: DNA-bound ER/SRC-3/P300 complex (Homo sapiens, UniProt Q9Y6Q9); assay: Biotinylated ERE pull-down assay; format: biochemical
DNA-bound ER/SRC-3/P300 complex, sequence (Q9Y6Q9 whole entry, one chain of several): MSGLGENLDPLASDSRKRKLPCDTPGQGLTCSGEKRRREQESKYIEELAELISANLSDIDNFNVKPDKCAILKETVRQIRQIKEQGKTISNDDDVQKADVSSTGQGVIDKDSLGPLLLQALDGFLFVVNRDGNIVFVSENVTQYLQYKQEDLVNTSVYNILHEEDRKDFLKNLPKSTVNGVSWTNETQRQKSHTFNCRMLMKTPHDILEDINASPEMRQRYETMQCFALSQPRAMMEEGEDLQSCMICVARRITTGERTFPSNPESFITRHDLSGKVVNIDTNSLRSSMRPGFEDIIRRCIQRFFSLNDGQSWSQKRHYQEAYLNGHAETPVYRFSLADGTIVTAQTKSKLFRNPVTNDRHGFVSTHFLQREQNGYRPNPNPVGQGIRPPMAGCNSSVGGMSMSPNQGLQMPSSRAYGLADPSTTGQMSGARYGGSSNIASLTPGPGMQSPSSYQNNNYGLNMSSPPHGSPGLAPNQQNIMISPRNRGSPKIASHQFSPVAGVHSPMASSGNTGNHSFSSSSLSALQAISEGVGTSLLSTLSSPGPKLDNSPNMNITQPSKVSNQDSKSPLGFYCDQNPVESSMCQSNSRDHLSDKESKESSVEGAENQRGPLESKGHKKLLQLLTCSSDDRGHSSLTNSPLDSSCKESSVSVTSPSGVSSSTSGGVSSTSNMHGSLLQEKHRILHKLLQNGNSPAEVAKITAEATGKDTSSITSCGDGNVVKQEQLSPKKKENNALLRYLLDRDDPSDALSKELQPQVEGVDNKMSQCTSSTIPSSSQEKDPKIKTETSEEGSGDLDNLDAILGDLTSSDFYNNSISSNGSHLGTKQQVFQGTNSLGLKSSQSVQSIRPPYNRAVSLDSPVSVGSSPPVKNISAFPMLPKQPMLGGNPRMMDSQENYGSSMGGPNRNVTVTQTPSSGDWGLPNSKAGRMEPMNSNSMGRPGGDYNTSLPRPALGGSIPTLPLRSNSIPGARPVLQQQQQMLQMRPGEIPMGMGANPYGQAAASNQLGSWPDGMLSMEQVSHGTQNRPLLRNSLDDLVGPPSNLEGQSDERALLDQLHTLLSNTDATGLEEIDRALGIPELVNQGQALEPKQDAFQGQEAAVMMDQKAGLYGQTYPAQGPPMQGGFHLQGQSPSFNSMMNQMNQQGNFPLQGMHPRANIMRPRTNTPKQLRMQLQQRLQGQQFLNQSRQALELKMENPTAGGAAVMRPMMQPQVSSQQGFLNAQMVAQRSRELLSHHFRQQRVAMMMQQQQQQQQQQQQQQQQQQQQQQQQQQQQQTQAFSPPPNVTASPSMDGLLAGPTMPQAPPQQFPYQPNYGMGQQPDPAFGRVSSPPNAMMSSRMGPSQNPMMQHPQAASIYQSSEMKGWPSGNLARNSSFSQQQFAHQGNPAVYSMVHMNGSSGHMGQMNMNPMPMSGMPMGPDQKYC
Outline: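 Baculovirus-expressed, affinity-purified His-SRC-3-flag was incubated with test compound or vehicle for 30 min on ice, 0.1 μg protein. Then 0.1 μg recombinant ERα and His-p300 and an ERE-containing DNA oligo were added with 1 μM 17-β estradiol for 1 h on ice. The ER complex was pulled down and bound SRC-3 and p300 quantified by western blot.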

[2] = mice; cited from earlier work
[3] = test system: mouse primary hepatocytes; assay: MTT cytotoxicity assay, mouse primary hepatocytes; format: cell-based; conditions: for IC50: Mus musculus, Hepatocyte; for toxicity in mouse primary hepatocytes: up to 1000 nM
Outline: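 Primary hepatocytes were isolated by collagenase perfusion from an adult female CD-1 mouse. They were maintained in M199 medium with 10% FBS at 37°C, 5% CO2.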

[4] = Full pharmacokinetic profile, IV and oral, CD-1 mice; format: in vivo; conditions: male, CD-1, mouse, plasma; for Cmax: po, 10 mg/kg
Outline: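 Male mice, 6 weeks, n=3 per route. Test compound in 20% DMSO, 16% PEG, 4% dextrose in PBS: IV 1 mg/kg (0.5 mg/mL) or oral gavage 10 mg/kg (1 mg/mL). 10 μL blood taken from 2 or 15 min to 48 h. Plasma measured by LC-MS/MS against 0.5–1000 ng/mL calibration standards with four QC levels. Non-compartmental extravascular PK fit.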

[5] = Maximum tolerated dose / tolerability in mice; format: in vivo
LNCaP cells = assay: LNCaP xenograft mouse model; format: in vivo, SCID mice
Outline: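 1×10^7 LNCaP cells were implanted subcutaneously on both sides of the back of male SCID mice. Daily 10 mg/kg i.p. dosing or vehicle started 4 weeks after inoculation and ran for 4 weeks. Tumor size (length × width × width/2) measured weekly. Survival endpoint was tumor diameter of 3.0 cm. Ki67, cleaved caspase 3 and CD31 IHC on tumor sections at the end of treatment.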

Percentage of free drug = format: in vitro ADME
Water solubility = format: physicochemical
[6] = Stability in human plasma; format: in vitro ADME; conditions: Fig S2
[7] = test system: seven human cancer cell lines known to overexpress SRC-3; assay: MTT cytotoxicity, panel of seven human cancer cell lines; format: cell-based; conditions: read-out: IC50 values across the cancer cell lines
Outline: as §1

hERG = hERG (Homo sapiens, UniProt Q12809); format: cell-based
hERG, sequence (Q12809 whole entry): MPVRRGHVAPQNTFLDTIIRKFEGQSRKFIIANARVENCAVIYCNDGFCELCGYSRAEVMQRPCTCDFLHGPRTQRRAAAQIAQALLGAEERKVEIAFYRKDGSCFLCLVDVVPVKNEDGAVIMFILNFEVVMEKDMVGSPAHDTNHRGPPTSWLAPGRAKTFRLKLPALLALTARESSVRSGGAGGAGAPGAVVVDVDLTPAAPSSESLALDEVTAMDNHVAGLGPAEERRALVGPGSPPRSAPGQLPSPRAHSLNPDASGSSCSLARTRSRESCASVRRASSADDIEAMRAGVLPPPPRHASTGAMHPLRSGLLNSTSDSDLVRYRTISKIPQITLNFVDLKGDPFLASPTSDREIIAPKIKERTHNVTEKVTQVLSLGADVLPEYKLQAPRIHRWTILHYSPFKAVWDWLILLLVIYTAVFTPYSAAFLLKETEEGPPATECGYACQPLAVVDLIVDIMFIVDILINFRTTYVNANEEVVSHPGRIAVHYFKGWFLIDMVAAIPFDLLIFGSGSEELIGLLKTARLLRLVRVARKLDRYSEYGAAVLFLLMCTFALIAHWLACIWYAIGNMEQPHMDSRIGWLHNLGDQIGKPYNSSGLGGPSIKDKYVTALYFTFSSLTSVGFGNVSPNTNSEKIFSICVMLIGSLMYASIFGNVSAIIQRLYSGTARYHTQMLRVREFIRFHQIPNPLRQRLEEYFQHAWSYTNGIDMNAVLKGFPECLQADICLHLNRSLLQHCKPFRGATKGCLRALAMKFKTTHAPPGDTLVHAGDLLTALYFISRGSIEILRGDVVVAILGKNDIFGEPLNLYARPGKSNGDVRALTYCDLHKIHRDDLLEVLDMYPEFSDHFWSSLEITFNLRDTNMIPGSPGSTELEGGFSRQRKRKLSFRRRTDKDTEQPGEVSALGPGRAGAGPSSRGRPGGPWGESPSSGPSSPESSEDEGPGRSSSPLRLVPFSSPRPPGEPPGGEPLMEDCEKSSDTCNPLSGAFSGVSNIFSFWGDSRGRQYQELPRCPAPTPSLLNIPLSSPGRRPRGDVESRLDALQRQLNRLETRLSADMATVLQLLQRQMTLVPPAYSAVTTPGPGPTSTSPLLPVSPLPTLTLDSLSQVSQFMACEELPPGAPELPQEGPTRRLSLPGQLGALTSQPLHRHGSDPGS

AR-PDX tumor cells 118b = assay: Intra-femoral bone metastasis mouse model of prostate cancer; format: in vivo, SCID mice; conditions: 10 mg/kg/day i.p., four weeks; for reduction in femur volume compared to vehicle: CT imaging
Outline: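 1 × 10^5 AR-PDX 118b cells were injected […] into male SCID mice aged 8–9 weeks. Two weeks later, n=9 per group received vehicle or 10 mg/kg/day i.p. for 4 weeks; x-ray imaging every two weeks. Femurs were collected at the end. CT 3D reconstruction was done on 5 femurs per group, plus histology; tumor/femur area ratio. Left femur as negative control.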

[8] = test system: prostate cancer PDX organoids; assay: Inhibition assay in prostate cancer PDX organoids; format: cell-based, human; conditions: 2 weeks treatment
Outline: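 Tumors grown in SCID mice were digested with collagenase I and III to single cells. 20000 cells were embedded in collagen gel, set 20 min at 37°C, then cultured overnight at 37°C, 5% CO2. Test compound or vehicle given for 14 days, at least 5 wells per dose. Organoids imaged and counted on day 14; Student t test.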

MDA-MB-468 cells = assay: Wash-out experiment in MDA-MB-468 cell line; format: cell-based, human; conditions: drug washed out with PBS, total incubation 72 h, MTT
Outline: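 MDA-MB-468 cells were grown in RPMI 1640 with 5% FBS. They were exposed to test compound for varying durations, washed with PBS, and kept in culture to a total of 72 h. Viability was read by MTT, and EC50 and EC90 were derived for each exposure time.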

Panc-1-Luc cells = assay: Orthotopic Panc-1 PDAC mouse model; format: in vivo, SCID mice; conditions: 10 mg/kg i.p. once per day, 8 weeks, orthotopic PDAC mice
Outline: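 0.5×10^6 Panc-1-Luc cells were implanted orthotopically in the pancreas of male SCID mice aged 8 weeks. Mice were randomized by luciferase imaging (n=5 per group). From day 8, test compound 10 mg/kg i.p. or vehicle was given daily. Luciferase imaging and body weight were recorded weekly; tumors harvested at day 63.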

PANC-1-shSRC-3.1 cells = assay: MTT viability, SRC-3 knock-down cells shSRC-3.1; format: cell-based, human; conditions: PANC-1 shSRC-3.1 and shSRC-3.2 vs control/parental cells
Outline: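 SRC-3 was stably knocked down in PANC-1 cells with lentiviral shRNAs (shSRC-3.1, shSRC-3.2; shCtrl control), and SRC-3 levels were checked by western blot. Cells were treated with varying doses of test compound for 72 h and viability read by MTT. The IC50 of knock-down cells was compared with that of control cells to give the fold change.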

[9] = test system: 78 targets, including GPCRs, ion channel, receptors, kinase, enzymes and transporters; assay: SafetyScreen panel against 78 targets; conditions: at 10 μM
Outline: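 Commercial off-target safety panel covering GPCR (calcium flux agonist/antagonist, cAMP), ion channel (hERG blocker) and non-kinase enzyme assays. Test compound was screened at 10 μM, with RC50 values determined for interacting targets.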

[10] = cytotoxicity to MCF7 cells, MTT assay, 72 h, mean of triplicate

Compound “1-(1-methyl-1H-benzo[d]imidazol-2-yl)-3-(pyridin-2-yl)-1H-pyrazol-5-ol [compound 12]” has an IC50 (MCF7 cells; [10]) greater than 1000 nM.
With “6-((E)-1-(((E)-5,6-dichloro-1-methyl-1,3-dihydro-2H-benzo[d]imidazol-2-ylidene)hydrazineylidene)ethyl)nicotinamide [6g]” the IC50 (MCF7 cells; [10]) was 2.7 nM.
Work on “6-((E)-1-(((E)-5,6-difluoro-1-methyl-1,3-dihydro-2H-benzo[d]imidazol-2-ylidene)hydrazineylidene)ethyl)-N-hydroxynicotinamide [6m]” yielded an IC50 (MCF7 cells; [10]) greater than 1000 nM.
For `C/C(=N\NC1Oc2ccccc2N1C)c1ccc(F)cn1` (stereo not drawn) [8a, (E)-2-(2-(1-(5-fluoropyridin-2-yl)ethylidene)hydrazineyl)-3-methyl-2,3-dihydrobenzo[d]oxazole], the “effect on the ER complex” value ([1]; at 1.5 μM) was “did not affect the ER complex” and the IC50 (MCF7 cells; Homo sapiens, MCF7, 72 h) was greater than 1000 nM.
For `C/C(=N\Nc1nc2ccccc2n1C)c1ccccn1` [SI-2], the plasma half-life [2] is listed as 1 h and ~ 1 h.
With `C/C(=N\Nc1nc2cc(F)c(F)cc2n1C)c1ncccn1` [SI-10, (E)-5,6-difluoro-1-methyl-2-(((E)-1-(pyrimidin-2-yl)ethylidene)hydrazineylidene)-2,3-dihydro-1H-benzo[d]imidazole] the IC50 [3] was greater than 1000 nM, the “toxicity in mouse primary hepatocytes” value [3] was “did not observe any toxicity” and the AUC(0-t) ([4]; iv, 1 mg/kg) was 0.29 µM·h. For the same compound, the Cmax [4] was 1140 nM, the body weight ([5]; 50 mg/kg or 100 mg/kg, once per day, 4 weeks) was “did not cause any loss of body weight” and the acute tolerability ([5]; oral administration up to 100 mg/kg (highest dose tested)) was “did not cause appreciable stress”. For the same compound, the mouse survival (LNCaP cells; 10 mg/kg i.p. once per day, 3.0 cm tumor diameter endpoint) was “significantly prolonged”, the “cleaved caspase 3 positive tumor cells” value (LNCaP cells; IHC at end of treatment, vehicle 2%) was “Approximately 10%” and the “Ki67 positive cells in tumors” value (LNCaP cells; IHC at end of treatment, vehicle more than 50% positive) was “significantly lower”. The “percentage of free drug” value (Percentage of free drug) was 6.6%, the solubility (Water solubility) was 22.8 µM (≈ 6.89 µg/mL) and the “stability in human plasma” value [6] was “excellent stability”. The IC50 [7] was 1 to 32 nM, the hERG inhibition (hERG; at 30 μM) was “did not show appreciable hERG inhibition” and the “decrease of ratio of tumor area to femur area” value (AR-PDX tumor cells 118b) was “over 50%”. The “reduction in femur volume compared to vehicle” value (AR-PDX tumor cells 118b) was greater than 55%.
In the case of `C/C(=N\N=c1/[nH]c2cc(F)c(F)cc2n1C)c1ccc(F)cn1` [SI-12, (E)-5,6-difluoro-2-(((E)-1-(5-fluoropyridin-2-yl)ethylidene)hydrazineylidene)-1-methyl-2,3-dihydro-1H-benzo[d]imidazole], the IC50 [3] is reported as greater than 1000 nM, the “toxicity in mouse primary hepatocytes” value [3] is reported as “did not observe any toxicity” and the “formation and growth of organoids” value [8] is reported as “effectively suppressed”. The “treatment time sufficient to achieve maximal cytotoxicity” value (MDA-MB-468 cells) was 3 to 6 h, the AUC(0-t) ([4]; iv, 1 mg/kg) was 2.31 µM·h and the half-life ([4]; iv, 1 mg/kg) was 22 h. For the same compound, the Cmax [4] was 2740 nM, the body weight (Panc-1-Luc cells) was “did not cause any mice body weight change” and the “fold reduction of potency in SRC-3 knock-down cells vs control cells” value (PANC-1-shSRC-3.1 cells) was “approximately 5 fold”. For the same compound, the “fold reduction of potency in SRC-3 knock-down cells vs control cells” value (PANC-1-shSRC-3.1 cells; listed as SI-12 (6c)) was 4.7 ~5.8 fold, the “percentage of free drug” value (Percentage of free drug) was 2.2% and the “recruitment of SRC-3 and p300 in the ER complex” value ([1]; at 0.15 μM, SRC-3 protein 0.13 μM) was “significantly decreased”. For the same compound, the solubility (Water solubility) was 3.8 µM (≈ 1.21 µg/mL), the “stability in human plasma” value [6] was “excellent stability” and the “interactions with other targets of the panel” value [9] was “minimal”. For the same compound, the hERG inhibition (hERG; at 10 μM) was “moderate hERG inhibition”, the “decrease of ratio of tumor area to femur area” value (AR-PDX tumor cells 118b) was “over 50%” and the “reduction in femur volume compared to vehicle” value (AR-PDX tumor cells 118b) was greater than 55%.
Compound “(E)-2-(2-(1-(5-fluoropyridin-2-yl)ethylidene)hydrazineyl)-3-methyl-2,3-dihydrobenzo[d]thiazole [8b]” has an IC50 (MCF7 cells; [10]) greater than 1000 nM.
Work on “methyl 6-((E)-1-(((E)-5,6-dichloro-1-methyl-1,3-dihydro-2H-benzo[d]imidazol-2-ylidene)hydrazineylidene)ethyl)nicotinate [6f]” yielded an IC50 (MCF7 cells; [10]) of 2.9 nM.
